Experimental data reported in ChEMBL document CHEMBL1135464, “3-Aryl-2-quinolone derivatives: synthesis and characterization of in vitro and in vivo antitumor effects with emphasis on a new therapeutical target connected with cell migration” (J Med Chem, 2002).

Experiments:
A-427 = assay: Cytotoxicity against A-427 nonsmall lung cell line using MTT colorimetric assay; format: functional, cell-based; details: Homo sapiens
In short: (§1)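 Human tumour lines from ATCC were grown at 37 °C in sealed dishes in MEM with 5% FCS. Cells were seeded at 40000 cells/mL in 96-well plates and left 24 h to plate. Each drug was then tested at six concentrations from 10^-5 to 10^-9 M. Growth was read by colorimetric MTT assay.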

A549 = assay: Cytotoxicity against A549 nonsmall lung cell line using MTT colorimetric assay; format: functional, cell-based; details: Homo sapiens; in short: as §1
A 172 = assay: Cytotoxicity against A-172 glioblastomas using MTT colorimetric assay; format: functional, cell-based; details: Homo sapiens; in short: as §1
[1] = Evaluated in vivo for maximum tolerated dose and found to be nontoxic; format: ADME, organism-based
HCT-15 = assay: Cytotoxicity against HCT-15 colon cell line using MTT colorimetric assay; format: functional, cell-based; details: Homo sapiens; in short: as §1
J82 = assay: Cytotoxicity against J82 bladder cell lines using MTT colorimetric assay; format: functional, cell-based; details: Homo sapiens; in short: as §1
LoVo = assay: Cytotoxicity measured on LoVo colon cell line using MTT colorimetric assay; format: functional, cell-based; details: Homo sapiens; in short: as §1
PC-3 = assay: Cytotoxicity against prostate cell line PC-3 using MTT colorimetric assay; format: functional, cell-based; details: Homo sapiens; in short: as §1
T47D = assay: Cytotoxicity against Breast cancer cell line T-47D using MTT colorimetric assay; format: functional, cell-based; details: Homo sapiens; in short: as §1
T-24 = assay: Cytotoxicity against T24 bladder cell lines using MTT colorimetric assay; format: functional, cell-based; details: Homo sapiens; in short: as §1
U373 MG = assay: Cytotoxicity against U-373 MG glioblastomas using MTT colorimetric assay; format: functional, cell-based, U-373MG ATCC; details: Homo sapiens; in short: as §1
U-87 MG = assay: Cytotoxicity against U-87 MG glioblastomas using MTT colorimetric assay; format: functional, cell-based, U-87MG ATCC; details: Homo sapiens; in short: as §1
MCF7 = assay: Cytotoxicity against Breast cancer cell line MCF-7 using MTT colorimetric assay; format: functional, cell-based; details: Homo sapiens; in short: as §1

Row | SMILES | IC50 (A-427) [µM] | IC50 (A549) [µM] | IC50 (A 172) [µM] | MTD [1] [mg/kg] | IC50 (HCT-15) [µM] | IC50 (J82) [µM] | IC50 (LoVo) [µM] | IC50 (PC-3) [µM] | IC50 (T47D) [µM] | IC50 (T-24) [µM] | IC50 (U373 MG) [µM] | IC50 (U-87 MG) [µM] | IC50 (MCF7) [µM]
1 | COc1cc(OC)c2cc(-c3ccc(O)cc3)c(=O)n(C)c2c1 | > 10 | > 10 | > 10 | 160 | > 10 | > 10 | > 10 | > 10 | > 10 | > 10 | > 10 | > 10 | > 10
2 | COc1ccc(-c2cc3c(OC)cc(OC)cc3n(CCC#N)c2=O)cc1 | > 10 | > 10 | > 10 | 160 | > 10 | > 10 | > 10 | > 10 | > 10 | > 10 | > 10 | > 10 | > 10
3 | COc1cc(OC)c2cc(-c3ccc(O)cc3)c(O)nc2c1 | > 10 | > 10 | > 10 | 160 | > 10 | > 10 | > 10 | > 10 | > 10 | > 10 | > 10 | > 10 | > 10
4 | COc1ccc(-c2cc3c(OC)cc(OC)cc3n(CC(=O)O)c2=O)cc1 | > 10 | > 10 | > 10 | 160 | > 10 | > 10 | > 10 | > 10 | > 10 | > 10 | > 10 | > 10 | > 10
5 | CCOC(=O)Cn1c(=O)c(-c2ccc(OC)cc2)cc2c(OC)cc(OC)cc21 | > 10 | > 10 | > 10 | 160 | > 10 | > 10 | > 10 | > 10 | > 10 | > 10 | > 10 | > 10 | > 10
6 | CC(=O)Oc1ccc(-c2cc3c(OC(C)=O)cc(OC(C)=O)cc3n(C)c2=O)cc1 | > 10 | > 10 | > 10 | 160 | > 10 | > 10 | > 10 | > 10 | > 10 | > 10 | > 10 | > 10 | > 10
7 | COc1cc(OC)c2cc(-c3ccc(OC(C)=O)cc3)c(=O)n(C)c2c1 | > 10 | > 10 | > 10 | 160 | > 10 | > 10 | > 10 | > 10 | > 10 | > 10 | > 10 | > 10 | > 10
8 | COc1ccc(-c2cc3c(OC)cc(OC)cc3n(C)c2=O)cc1 | > 10 | > 10 | – | 160 | > 10 | > 10 | > 10 | > 10 | > 10 | > 10 | > 10 | > 10 | > 10
9 | COc1ccc(-c2cc3cccc(OC)c3nc2O)cc1 | > 10 | > 10 | > 10 | 160 | > 10 | > 10 | > 10 | > 10 | > 10 | > 10 | > 10 | > 10 | > 10
10 | COc1ccc(-c2cc3c(OC)cc(OC)cc3n(C)/c2=N\Nc2ccccn2)cc1 | > 10 | > 10 | > 10 | 160 | > 10 | > 10 | > 10 | > 10 | > 10 | > 10 | > 10 | > 10 | > 10
11 | COc1ccc(-c2cc3c(OC)cc(OC)cc3n(C)c2=S)cc1 | > 10 | > 10 | > 10 | 160 | > 10 | > 10 | > 10 | > 10 | > 10 | > 10 | > 10 | > 10 | > 10
12 | COc1cccc2cc(-c3ccccc3)c(O)nc12 | > 10 | > 10 | > 10 | 160 | > 10 | > 10 | > 10 | > 10 | > 10 | > 10 | > 10 | > 10 | > 10
13 | COc1ccc(-c2cc3c(OC)cc(OC)cc3n(CCCC#N)c2=O)cc1 | > 10 | > 10 | > 10 | 160 | > 10 | > 10 | > 10 | > 10 | > 10 | > 10 | > 10 | > 10 | > 10
14 | CCN(CC)C(=O)CCn1c(=O)c(-c2ccc(OC)cc2)cc2c(OC)cc(OC)cc21 | > 10 | > 10 | > 10 | 160 | > 10 | > 10 | > 10 | > 10 | > 10 | > 10 | > 10 | > 10 | > 10
15 | Cn1c(=O)c(-c2ccc(O)cc2)cc2c(O)cc(O)cc21 | > 10 | > 10 | > 10 | 160 | > 10 | > 10 | > 10 | > 10 | > 10 | > 10 | > 10 | > 10 | > 10
16 | COc1cc(OC)c2cc(-c3ccccc3)c(O)nc2c1 | > 10 | > 10 | > 10 | 160 | > 10 | > 10 | > 10 | > 10 | > 10 | > 10 | > 10 | > 10 | > 10
17 | COc1ccc(-c2cc3c(OC)cc(OC)cc3n(CC(=O)OCc3ccccc3)c2=O)cc1 | > 10 | > 10 | > 10 | 160 | > 10 | > 10 | > 10 | > 10 | > 10 | > 10 | > 10 | > 10 | > 10
18 | COc1cc(OC)c2cc(-c3ccc(OCc4ccccc4)cc3)c(O)nc2c1 | > 10 | > 10 | > 10 | 160 | > 10 | > 10 | > 10 | > 10 | > 10 | > 10 | > 10 | > 10 | > 10
19 | COc1ccc(-c2cc3c(OC)cc(OC)cc3n(CCN(C)C)c2=O)cc1 | > 10 | > 10 | > 10 | 160 | > 10 | > 10 | > 10 | > 10 | > 10 | > 10 | > 10 | > 10 | > 10
20 | COc1ccc(-c2cc3c(OC)cc(OC)cc3nc2O)cc1 | – | – | – | 160 | – | – | – | – | – | – | – | – | –
21 | COc1ccc(-c2cc3c(OC)cc(OC)cc3n(CC#N)c2=O)cc1 | > 10 | > 10 | > 10 | 160 | > 10 | > 10 | > 10 | > 10 | > 10 | > 10 | > 10 | > 10 | > 10
22 | COc1ccc(-c2cc3c(OC)cc(OC)c4c3n(c2=O)CCC4=O)cc1 | > 10 | > 10 | > 10 | 160 | > 10 | > 10 | > 10 | > 10 | > 10 | > 10 | > 10 | > 10 | > 10
23 | COc1ccc(-c2cc3c(OC)cc(OC)cc3n(C)/c2=N\Nc2ccccc2)cc1 | > 10 | > 10 | > 10 | 160 | > 10 | > 10 | > 10 | > 10 | > 10 | > 10 | > 10 | > 10 | > 10
24 | Oc1ccc(-c2cc3c(O)cc(O)cc3nc2O)cc1 | > 10 | > 10 | > 10 | 160 | > 10 | > 10 | > 10 | > 10 | > 10 | > 10 | > 10 | > 10 | > 10
